The values below come from ChEMBL document CHEMBL3259753, “Synthesis, structure-activity relationships and biological evaluation of dehydroandrographolide and andrographolide derivatives as novel anti-hepatitis B virus agents” (Bioorg Med Chem Lett, 2014).

Data set [1] is described as follows: Selectivity index, ratio of CC50 for human HepG2.2.15 cells to IC50 for HBV infected in human HepG2.2.15 cells assessed as inhibition of hepatitis B e antigen secretion. In kind it is functional.
A short description of data set [2]: Selectivity index, ratio of CC50 for human HepG2.2.15 cells to IC50 for HBV infected in human HepG2.2.15 cells assessed as inhibition of DNA replication. In kind it is functional.
Data set [3] in a line: Cytotoxicity against human HepG2.2.15 cells by MTT assay. In kind it is cell-based, HepG2 2.2.15.
Data set [4] deals with Hepatitis B virus. The data set can be described thus: Antiviral activity against HBV infected in human HepG2.2.15 cells assessed as inhibition of DNA replication. In kind it is functional, organism-based. To be noted: HepG2 2.2.15.
Data set [5] has as its system Hepatitis B virus. As to the kind of experiment: Antiviral activity against HBV infected in human HepG2.2.15 cells assessed as inhibition of hepatitis B e antigen secretion by ELISA. In kind it is functional, organism-based. As to conditions: HepG2 2.2.15.
Data set [6] can be described thus: Octanol-water partition coefficient, log P of the compound at 30 degC by HPLC analysis. As to conditions: read-out: logP. In kind it is physicochemical. The gist of the method: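 Shake-flask method: solutes equilibrated between octanol and water. Compound concentration in the octanol phase determined by HPLC. LogP determined at 30 °C.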

As to `C=C1CC[C@@H]2[C@](C)(COC(=O)/C=C/c3cc(OC)c(OC)c(OC)c3)[C@H](O)CC[C@@]2(C)[C@@H]1/C=C/C1=CCOC1=O`, the results for the “Ratio CC50/IC50” value in data set [1] and in data set [2] were above 8.5 and above 165.1, respectively. Also, the CC50 in data set [3] was above 1710 µM. Moreover, the half-inhibitory concentration (IC50) in the data set with Hepatitis B virus [4] is 10.3 µM; with Hepatitis B virus [5] it was 201 µM. In data set [6], the logP was determined as 1.78.
